# Screening results: PubChem BioAssay, several laboratories
# Shown are actives, neighbours in structure and some others; about 3.3% of the full set was active somewhere.
# ABCB6 inh MLPCN – human ABCB6 transporter inhibition; Q9NP58; K562-ABCB6 porphyrin accumulation, flow cytometry, 1 h; active compounds read low; fluorescence ratio to DMSO, % at 10 µM; 360,000 tested, 0.19% active;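 active = fluorescence ratio to DMSO below 75%, the collection mean minus 3 SD; inconclusive = too few cells collected in the well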;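 also: signal is porphyrin accumulated inside mitochondria; 100% equals median channel fluorescence of DMSO control wells; lower ratio means ABCB6 inhibition with less porphyrin fluorescence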
# Arrestin-AP2 inh – blocks beta-arrestin peptide binding to AP2 adaptin | 340,000 tested, 0.31% active | FITC-arrestin peptide / GST-AP2 beads, flow cytometry; AP2 beta2 appendage carries R879A mutation | AID 504490 | inhibition, % at 10 µM;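 active = inhibition above a set limit, near 3 SD of compounds lacking own fluorescence, cut at about 54% in these data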;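 also: plate controls were DMSO wells for no effect and 5 µM unlabelled arrestin peptide for full effect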
#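 System: GST-AP2 R879A glutathione beads | Also added: FITC-arrestin peptide, 50 nM | Times: 12 min plus 1 h, RT | Signal: Bead flow cytometry, FITC channel | Buffer or medium: PBS with 0.05% Tween 20 and 0.1% BSA | Read-out basis: Percent drop in bead-associated FITC signal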
# Granule exo inh – blocks lytic granule exocytosis. TALL-104 LAMP-1 surface exposure, flow cytometry; cells stimulated with thapsigargin and PMA. inhibition, % at 10 µM. 360,000 tested, 0.66% active. AID 651702;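 active = inhibition above about 55%, limit read from the data; inconclusive = no clear call, values can overlap the other calls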
# NRP1-CendR mod – alters CendR peptide binding to human NRP-1 | O14786 | FAM-RPARPAR peptide binding to NRP-1, fluorescence polarization | inhibition, % at 25 µM | 360,000 tested, 0.85% active | AID 602438;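 active = inhibition or corrected inhibition above about 18%, plus a signal ratio from 0.5 to 1.5, limit read from the data, passing the limit was not always enough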
# ATG4B inh – blocks human ATG4B protease cleavage of LC3 substrate; 340,000 tested, 0.51% active; inhibition, % at 8.33 µM; AID 504462; Q9Y4P1; ATG4B cleavage of LC3-PLA2, NBD-HPC fluorescence, 1 h; in the data active = inhibition above about 40%
# Target sequence (Q9Y4P1 whole entry, looked up): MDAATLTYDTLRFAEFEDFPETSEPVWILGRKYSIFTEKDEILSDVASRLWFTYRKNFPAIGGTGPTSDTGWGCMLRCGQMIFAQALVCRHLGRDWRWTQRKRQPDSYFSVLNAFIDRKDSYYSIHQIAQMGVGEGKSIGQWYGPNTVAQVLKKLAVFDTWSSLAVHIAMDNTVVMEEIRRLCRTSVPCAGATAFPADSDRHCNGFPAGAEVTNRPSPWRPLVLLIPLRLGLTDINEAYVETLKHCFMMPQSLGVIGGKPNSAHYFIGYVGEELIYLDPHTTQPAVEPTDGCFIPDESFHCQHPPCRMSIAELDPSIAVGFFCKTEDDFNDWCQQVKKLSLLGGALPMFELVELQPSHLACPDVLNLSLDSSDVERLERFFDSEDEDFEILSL
# Myeloid diff 2 – myeloid differentiation induction; ER-HoxA9 myeloid progenitors, lysozyme-GFP differentiation, flow cytometry; calls only at 10 µM; 360,000 tested, 1% active; AID 624256;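 active = normalized GFP-positive differentiation at or above the plate's own cutoff, the solvent-only control mean plus 3 SD; inconclusive = no clear call, values can overlap the other calls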;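 also: cells exposed to compound for four days before flow analysis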
# Numbers without * were called inactive; i = inactive; ? = inconclusive; . = no result shown; + = active, no number.
SMILES,ABCB6 inh MLPCN,Arrestin-AP2 inh,Granule exo inh,NRP1-CendR mod,ATG4B inh,Myeloid diff 2
CC(C)C(=O)n1nc(-c2cccnc2)nc1NCc1cccs1,93,0,1,-2,0,i
C=CCN=C(NC#N)SCc1ccccc1,101,1,-3,36*,-7,i
COC(=O)c1ccc(NC(=S)NCCC2=CCCCC2)cc1,98,18,-3,-3,4,i
COCCNC(=O)C(c1cccc(OC)c1)N(C(=O)Cn1nnc2ccccc21)c1cccnc1 (stereo unspecified),91,-11,-2,-8,-2,i
O=C(Nc1ccccc1Br)C1CC(=O)N(c2ccc3c4c(cccc24)CC3)C1 (stereo unspecified),96,-3,-3,38*,5,i
Cc1cc2c(=Cc3ccc(N(C)C)cc3)c3ccccc3n2[n+]1C,i,49,5,-182,14,.
COc1ccc(NC(=O)CSc2nccn2-c2ccccc2)c(OC)c1,95,-1,3,26*,-4,i
O=C(NCC(c1ccco1)N1CCCCC1)c1ccc(S(=O)(=O)Nc2ccccc2)cc1 (stereo unspecified),97,-5,-7,-13,-5,i
Cc1nnc(SCCOc2ccccc2)s1,97,10,-3,51*,4,i
CC(C)NC(=O)N(C)C[C@H]1Oc2ccc(NC(=O)Nc3ccccc3)cc2C(=O)N([C@H](C)CO)C[C@@H]1C,95,4,8,34*,-15,i
CC(=O)c1ccc(NC(=O)C(C)Sc2nnc(-c3ccncc3)n2C2CC2)cc1 (stereo unspecified),96,-9,-2,15,-10,i
COC(=O)c1sccc1NC(=O)c1ccnn1C,108,-7,20,25*,-4,i
CC(/C=N/NC(=O)CSc1nc(C)cc(C)n1)=C\c1ccccc1,101,1,-1,-55,-20,i
CCCCNC(=O)c1onc(CSc2ccc(Cl)cc2)c1C(=O)NCCCC,96,6,70*,15,1,i
Cc1ccc(-n2c(-c3ccco3)nc3c(cnn3-c3ccc(C)cc3)c2=O)cc1,92,4,-3,35*,-3,i
O=C(c1ccccn1)N1CCN(S(=O)(=O)c2ccccc2)CC1,106,-5,8,24*,-10,i
COc1ccc(CCNS(=O)(=O)c2cn(C)cn2)cc1OC,92,24,-1,11,-6,+
O=C(O)CC(NC(=O)C1c2ccccc2Oc2ccccc21)c1ccc(Cl)cc1 (stereo unspecified),103,-10,-2,6,5,i
O=C(Nc1cccc(C(F)(F)F)c1)OCCN1CCN(Cc2ccccc2)CCC1=O,100,-1,1,23*,-11,i
COCCCNCCCOc1ccc(C)cc1Br,99,-6,-1,-1,-5,+
C=C1CCN(C(C(=O)OC)C(C)C)S(=O)(=O)c2ccc(F)cc21 (stereo unspecified),98,11,16,28*,0,i
O=C1COc2ccc(S(=O)(=O)NCCc3ccccc3)cc2N1,91,2,-7,7,-7,+
O=C1C(Br)=C(c2ccccc2)C(c2ccccc2)=C1c1ccccc1,88,24,106*,-7,1,?
Cc1ccc(S(=O)(=O)Nc2ccc3c(c2)C(=O)NC3=O)cc1[N+](=O)[O-],99,-1,6,4,5,i
CC(OC(=O)c1cccc(S(=O)(=O)Nc2cccc(C(F)(F)F)c2)c1)C(=O)Nc1ccc2c(c1)OCCO2 (stereo unspecified),99,-17,0,31*,15,i
CC1CC(C)(C)NC(=S)N1CCC(=O)NCCc1ccc(Cl)cc1 (stereo unspecified),95,53,-2,-4,3,i
Cc1nc(C)c(-c2csc(NCc3ccco3)n2)s1,98,-11,8,-6,-1,i
